Assay results gathered from unrelated publications.
Protocols differ between the studies behind these lines.
BACE1: Beta-secretase 1 (BACE1, Homo sapiens, UniProt P56817)
Htr2c: 5-hydroxytryptamine receptor 2C (Htr2c, Mus musculus, UniProt P34968)
HLA class I histocompatibility antigen, A alpha chain: HLA class I histocompatibility antigen, A alpha chain (Homo sapiens, UniProt P04439)

`C=CCOc1ccc(C(=O)/C=C/c2ccc(OC)cc2)c(OS(C)(=O)=O)c1I` gave an IC50 of 48100 nM (BACE1; enzyme activity; inhibitor; fluorescence).
The EC50 of `COc1cc(CCN)c(OC)cc1C#N` is reported as 200 nM (Htr2c; G protein activation; agonist; BRET).
`CC(C)C[C@H](NC(=O)[C@@H]1CCCN1C(=O)[C@H](Cc1c[nH]c2ccccc12)NC(=O)[C@H](CC(=O)O)NC(=O)[C@H](Cc1ccc(O)cc1)NC(=O)[C@@H](NC(=O)[C@@H](N)Cc1ccc(O)cc1)C(C)C)C(=O)N[C@H](C(=O)N[C@@H](Cc1ccccc1)C(=O)O)[C@@H](C)O` has an IC50 of 21500 nM (HLA class I histocompatibility antigen, A alpha chain; cell-free assay).
With `CCCC[C@H](NC(C)=O)C(=O)N[C@H]1CC(=O)NCCCC[C@@H](C(=O)N2CCC[C@@H]2C(=O)N[C@@H](C(=O)N2CCC[C@@H]2C(N)=O)C(C)C)NC(=O)[C@H](Cc2c[nH]c3ccccc23)NC(=O)[C@H](CCCNC(=N)N)NC(=O)[C@@H](Cc2ccccc2)NC(=O)[C@@H]2CCCN2C1=O` the EC50 was 0.407 nM (Melanocyte-stimulating hormone receptor (MC1R, Homo sapiens, UniProt Q01726); cAMP; agonist).
With `C=CCOc1ccc(C(=O)/C=C/c2cccc(F)c2)c(OS(=O)(=O)c2ccc(OC)cc2)c1I` the IC50 was 21600 nM (BACE1; enzyme activity; inhibitor; fluorescence).
The EC50 of `COc1cc(CCN)c(OC)cc1Br` is reported as 4.27 nM (Htr2c; G protein activation; agonist; BRET).
The IC50 of `CC(C)C[C@H](NC(=O)[C@@H](NC(=O)[C@H](CCCCN)NC(=O)[C@H](CC(=O)O)NC(=O)[C@H](Cc1ccc(O)cc1)NC(=O)[C@H](C)NC(=O)[C@@H](N)CCCNC(=N)N)[C@@H](C)O)C(=O)N[C@@H](Cc1ccc(O)cc1)C(=O)N[C@@H](Cc1ccccc1)C(=O)O` is reported as 15 nM (HLA class I histocompatibility antigen, A alpha chain; cell-free assay).
The EC50 of `CCN(CC)C(=O)[C@@H]1C=C2c3cccc4[nH]cc(c34)C[C@H]2N(C)C1` is reported as 1.58 nM (D(2) dopamine receptor (DRD2, Homo sapiens, UniProt P14416); G protein activation; agonist; BRET).
